From ChEMBL document CHEMBL4665800, “Biased Agonism at Nociceptin/Orphanin FQ Receptors: A Structure Activity Study on N/OFQ(1-13)-NH” (J Med Chem, 2020)
Starred links: 1 amine or outer side, 2 acyl side, 3 side chain; linkers in the order of their positions; H or OH if unused. Positions of bridges follow the written chain, without caps; N, C: chain ends. Non-standard residues stand in square brackets, D forms with d. Residues, ends and D or L forms follow the SMILES beside them. Chains are numbered I, II in the order given. *: point of attachment. X1 = CCCCCCCCCCCCCCCC(=O)NCCCN1C(=O)CC(*)C1=O; X2 = O=C1CC([*:1])C(=O)N1CCCC(=O)[*:2]; Ac5c = NC1(C(=O)O)CCCC1; Ac3c = NC1(C(=O)O)CC1; Aib = CC(C)(N)C(=O)O

How the values were obtained:
[1] = biological target: T1, Nociceptin receptor (Homo sapiens, UniProt P41146); assay: Bias factor, selectivity for agonist activity at NOP (unknown origin) expressed in HEK293 cell membranes co-expressing beta-arrestin2-RGFP protein assessed as induction of beta-arrestin2 activation to agonist activity at NOP (unknown origin) expressed in HEK293 cell membranes co-expressing Gbeta1-RGFP protein assessed as induction of G protein activation; format: cell-based
Procedure, shortened: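 Concentration–response curves in the NOP G protein and β-arrestin 2 BRET assays were fitted to the Black–Leff operational model. Mean of at least five experiments with 95% confidence limits.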

[2] = biological target: T1, Nociceptin receptor; assay: Agonist activity at NOP (unknown origin) […] assessed as induction of beta-arrestin2 activation incubated for 15 mins by BRET assay; format: cell-based, HEK293
[3] = biological target: T1, Nociceptin receptor; assay: Agonist activity at NOP (unknown origin) expressed in HEK293 cell membranes co-expressing Gbeta1-RGFP protein assessed as induction of G protein activation incubated for 15 mins by BRET assay; format: cell-based
Procedure, shortened: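 Membranes (3 μg protein) from HEK293 cells stably co-expressing NOP-RLuc and Gβ1-RGFP, in DPBS. Coelenterazine 5 μM final; ligands in PBS–BSA 0.01%. BRET ratio (RGFP 510 nm / RLuc 460 nm) read 15 min after agonist, room temperature. Values are vehicle-subtracted stimulated BRET ratio. Mean of five experiments in duplicate.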

T1 sequence (P41146 whole entry): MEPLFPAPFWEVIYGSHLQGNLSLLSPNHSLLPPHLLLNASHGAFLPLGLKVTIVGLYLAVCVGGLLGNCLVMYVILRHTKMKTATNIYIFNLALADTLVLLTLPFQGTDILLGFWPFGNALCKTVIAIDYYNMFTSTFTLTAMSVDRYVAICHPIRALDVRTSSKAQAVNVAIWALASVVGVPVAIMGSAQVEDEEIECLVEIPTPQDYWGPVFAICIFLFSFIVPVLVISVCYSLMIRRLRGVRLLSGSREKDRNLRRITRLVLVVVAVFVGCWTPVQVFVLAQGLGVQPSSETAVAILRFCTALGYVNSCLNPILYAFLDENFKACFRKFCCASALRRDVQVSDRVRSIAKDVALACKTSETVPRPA

Row | Compound | Selectivity Index [1] | EC50 [2] [nM] | EC50 [3] [nM]
1 | C[C@H](NC(=O)CNC(=O)[C@@H](NC(=O)[C@H](Cc1ccccc1)NC(=O)CNC(=O)CNC(=O)[C@@H](N)Cc1ccccc1)[C@@H](C)O)C(=O)N[C@@H](CCCNC(=N)N)C(=O)N[C@@H](CCCCN)C(=O)N[C@@H](CO)C(=O)N[C@@H](C)C(=O)N[C@@H](CCCNC(=N)N)C(=O)N[C@@H](CCCCN)C(=O)N[C@@H](CSC1CC(=O)N(CCCC(=O)NCC(=O)N[C@@H](CCCCN)C(=O)NCC(=O)N[C@@H](CCCCN)C(=O)NCC(=O)N[C@@H](CCCCN)C(=O)NCC(=O)N[C@@H](CCCCN)C(=O)NCC(=O)N[C@@H](CCCCN)C(=O)NCC(=O)N[C@@H](CCCCN)C(N)=O)C1=O)C(N)=O (stereo partly specified) (I: H-FGGFTGARKSARKC-NH2 / II: GKGKGKGKGKGK-NH2; linker I:14-II:N via X2) | 1.11 | 14.5 | 1.1
2 | C[C@H](NC(=O)CNC(=O)[C@@H](NC(=O)[C@H](Cc1ccccc1)NC(=O)CNC(=O)CNC(=O)[C@@H](N)Cc1ccccc1)[C@@H](C)O)C(=O)N[C@@H](CCCNC(=N)N)C(=O)N[C@@H](CCCCN)C(=O)N[C@@H](CO)C(=O)N[C@@H](C)C(=O)N[C@@H](CCCNC(=N)N)C(=O)N[C@@H](CCCCN)C(=O)N[C@@H](CSC1CC(=O)N(CCCC(=O)N[C@@H](CCCCN)C(=O)N[C@@H](CCCCN)C(=O)N[C@@H](CCCCN)C(=O)N[C@@H](CCCCN)C(=O)N[C@@H](CCCCN)C(=O)N[C@@H](CCCCN)C(N)=O)C1=O)C(N)=O (stereo partly specified) | 0.83 | 6.03 | 0.0871
3 | CCCCCCCCCCCCCCCC(=O)NCCCN1C(=O)CC(SC[C@H](NC(=O)[C@H](CO)NC(=O)[C@H](CCCCN)NC(=O)[C@H](CCCNC(=N)N)NC(=O)[C@H](C)NC(=O)CNC(=O)[C@@H](NC(=O)[C@H](Cc2ccccc2)NC(=O)CNC(=O)CNC(=O)[C@@H](N)Cc2ccccc2)[C@@H](C)O)C(=O)N[C@@H](CCCNC(=N)N)C(=O)N[C@@H](CCCCN)C(N)=O)C1=O (stereo partly specified) (H-FGGFTGARKSC(X1)RK-NH2) | 1.11 | 34.7 | 0.437
4 | C[C@H](NC(=O)CNC(=O)[C@@H](NC(=O)[C@H](Cc1ccccc1)NC(=O)CNC(=O)CNC(=O)[C@@H](N)Cc1ccccc1)[C@@H](C)O)C(=O)N[C@@H](CCCNC(=N)N)C(=O)N[C@@H](CCCCN)C(=O)N[C@@H](CO)C(=O)NC1(C(=O)N[C@@H](CCCNC(=N)N)C(=O)N[C@@H](CCCCN)C(N)=O)CCCC1 (H-FGGFTGARKS[Ac5c]RK-NH2) | 0.31 | – | –
5 | CCCCCCCCCCCCCCCC(=O)NCCCN1C(=O)CC(SC[C@H](NC(=O)[C@H](CCCNC(=N)N)NC(=O)[C@H](C)NC(=O)[C@H](CO)NC(=O)[C@H](CCCCN)NC(=O)[C@H](CCCNC(=N)N)NC(=O)[C@H](C)NC(=O)CNC(=O)[C@@H](NC(=O)[C@H](Cc2ccccc2)NC(=O)CNC(=O)CNC(=O)[C@@H](N)Cc2ccccc2)[C@@H](C)O)C(N)=O)C1=O (stereo partly specified) (H-FGGFTGARKSARC(X1)-NH2) | 0.7 | 55 | 1.26
6 | C[C@H](NC(=O)CNC(=O)[C@@H](NC(=O)[C@H](Cc1ccccc1)NC(=O)CNC(=O)CNC(=O)[C@@H](N)Cc1ccccc1)[C@@H](C)O)C(=O)N[C@@H](CCCNC(=N)N)C(=O)N[C@@H](CCCCN)C(=O)N[C@@H](CO)C(=O)N[C@@H](C)C(=O)N[C@@H](CCCNC(=N)N)C(=O)N[C@@H](CCCCN)C(=O)N[C@@H](CSC1CC(=O)N(CCCC(=O)NCC(=O)N[C@@H](Cc2cnc[nH]2)C(=O)NCC(=O)N[C@@H](Cc2cnc[nH]2)C(=O)NCC(=O)N[C@@H](Cc2cnc[nH]2)C(=O)NCC(=O)N[C@@H](Cc2cnc[nH]2)C(=O)NCC(=O)N[C@@H](Cc2cnc[nH]2)C(=O)NCC(=O)N[C@@H](Cc2cnc[nH]2)C(N)=O)C1=O)C(N)=O (stereo partly specified) (I: H-FGGFTGARKSARKC-NH2 / II: GHGHGHGHGHGH-NH2; linker I:14-II:N via X2) | 0.17 | 12.6 | 4.27
7 | C[C@H](NC(=O)[C@H](CO)NC(=O)[C@H](CCCCN)NC(=O)[C@H](CCCNC(=N)N)NC(=O)C1(NC(=O)CNC(=O)[C@@H](NC(=O)[C@H](Cc2ccccc2)NC(=O)CNC(=O)CNC(=O)[C@@H](N)Cc2ccccc2)[C@@H](C)O)CC1)C(=O)N[C@@H](CCCNC(=N)N)C(=O)N[C@@H](CCCCN)C(N)=O (H-FGGFTG[Ac3c]RKSARK-NH2) | 0.4 | – | –
8 | H-FGGFVGARKSARK-NH2 | 0.09 | 41.7 | 11.5
9 | C[C@H](NC(=O)[C@H](CO)NC(=O)[C@H](CCCCN)NC(=O)[C@H](CCCNC(=N)N)NC(=O)C1(NC(=O)CNC(=O)[C@@H](NC(=O)[C@H](Cc2ccccc2)NC(=O)CNC(=O)CNC(=O)[C@@H](N)Cc2ccccc2)[C@@H](C)O)CCCC1)C(=O)N[C@@H](CCCNC(=N)N)C(=O)N[C@@H](CCCCN)C(N)=O (H-FGGFTG[Ac5c]RKSARK-NH2) | 0.08 | – | –
10 | C[C@H](NC(=O)CCCN1C(=O)CC(SC[C@H](NC(=O)[C@H](CCCCN)NC(=O)[C@H](CCCNC(=N)N)NC(=O)[C@H](C)NC(=O)[C@H](CO)NC(=O)[C@H](CCCCN)NC(=O)[C@H](CCCNC(=N)N)NC(=O)[C@H](C)NC(=O)CNC(=O)[C@@H](NC(=O)[C@H](Cc2ccccc2)NC(=O)CNC(=O)CNC(=O)[C@@H](N)Cc2ccccc2)[C@@H](C)O)C(N)=O)C1=O)C(=O)N[C@@H](CC(=O)O)C(=O)N[C@@H](C)C(=O)N[C@@H](CC(=O)O)C(=O)N[C@@H](C)C(=O)N[C@@H](CC(=O)O)C(=O)N[C@@H](C)C(=O)N[C@@H](CC(=O)O)C(=O)N[C@@H](C)C(=O)N[C@@H](CC(=O)O)C(=O)N[C@@H](C)C(=O)N[C@@H](CC(=O)O)C(N)=O (stereo partly specified) (I: H-FGGFTGARKSARKC-NH2 / II: ADADADADADAD-NH2; linker I:14-II:N via X2) | 0.51 | 93.3 | 24
11 | C[C@H](NC(=O)CNC(=O)[C@@H](NC(=O)[C@H](Cc1ccccc1)NC(=O)CNC(=O)CNC(=O)[C@@H](N)Cc1ccccc1)[C@@H](C)O)C(=O)N[C@@H](CCCNC(=N)N)C(=O)N[C@@H](CCCCN)C(=O)N[C@@H](CO)C(=O)NC(C)(C)C(=O)N[C@@H](CCCNC(=N)N)C(=O)N[C@@H](CCCCN)C(N)=O (H-FGGFTGARKS[Aib]RK-NH2) | 0.29 | – | –
12 | CCCCCCCCCCCCCCCC(=O)NCCCN1C(=O)CC(SC[C@H](NC(=O)[C@H](C)NC(=O)[C@H](CO)NC(=O)[C@H](CCCCN)NC(=O)[C@H](CCCNC(=N)N)NC(=O)[C@H](C)NC(=O)CNC(=O)[C@@H](NC(=O)[C@H](Cc2ccccc2)NC(=O)CNC(=O)CNC(=O)[C@@H](N)Cc2ccccc2)[C@@H](C)O)C(=O)N[C@@H](CCCCN)C(N)=O)C1=O (stereo partly specified) (H-FGGFTGARKSAC(X1)K-NH2) | – | 22.4 | 0.525
13 | C[C@H](NC(=O)CCCN1C(=O)CC(SC[C@H](NC(=O)[C@H](CCCCN)NC(=O)[C@H](CCCNC(=N)N)NC(=O)[C@H](C)NC(=O)[C@H](CO)NC(=O)[C@H](CCCCN)NC(=O)[C@H](CCCNC(=N)N)NC(=O)[C@H](C)NC(=O)CNC(=O)[C@@H](NC(=O)[C@H](Cc2ccccc2)NC(=O)CNC(=O)CNC(=O)[C@@H](N)Cc2ccccc2)[C@@H](C)O)C(N)=O)C1=O)C(=O)N[C@@H](Cc1cnc[nH]1)C(=O)N[C@@H](C)C(=O)N[C@@H](Cc1cnc[nH]1)C(=O)N[C@@H](C)C(=O)N[C@@H](Cc1cnc[nH]1)C(=O)N[C@@H](C)C(=O)N[C@@H](Cc1cnc[nH]1)C(=O)N[C@@H](C)C(=O)N[C@@H](Cc1cnc[nH]1)C(=O)N[C@@H](C)C(=O)N[C@@H](Cc1cnc[nH]1)C(N)=O (stereo partly specified) (I: H-FGGFTGARKSARKC-NH2 / II: AHAHAHAHAHAH-NH2; linker I:14-II:N via X2) | -0.05 | 9.33 | 7.94
14 | C[C@H](NC(=O)CCCN1C(=O)CC(SC[C@H](NC(=O)[C@H](CCCCN)NC(=O)[C@H](CCCNC(=N)N)NC(=O)[C@H](C)NC(=O)[C@H](CO)NC(=O)[C@H](CCCCN)NC(=O)[C@H](CCCNC(=N)N)NC(=O)[C@H](C)NC(=O)CNC(=O)[C@@H](NC(=O)[C@H](Cc2ccccc2)NC(=O)CNC(=O)CNC(=O)[C@@H](N)Cc2ccccc2)[C@@H](C)O)C(N)=O)C1=O)C(=O)N[C@@H](CCCCN)C(=O)N[C@@H](C)C(=O)N[C@@H](CCCCN)C(=O)N[C@@H](C)C(=O)N[C@@H](CCCCN)C(=O)N[C@@H](C)C(=O)N[C@@H](CCCCN)C(=O)N[C@@H](C)C(=O)N[C@@H](CCCCN)C(=O)N[C@@H](C)C(=O)N[C@@H](CCCCN)C(N)=O (stereo partly specified) (I: H-FGGFTGARKSARKC-NH2 / II: AKAKAKAKAKAK-NH2; linker I:14-II:N via X2) | 1.18 | 17.4 | 0.794
15 | CCCCCCCCCCCCCCCC(=O)NCCCN1C(=O)CC(SC[C@H](NC(=O)[C@H](CCCCN)NC(=O)[C@H](CCCNC(=N)N)NC(=O)[C@H](C)NC(=O)CNC(=O)[C@@H](NC(=O)[C@H](Cc2ccccc2)NC(=O)CNC(=O)CNC(=O)[C@@H](N)Cc2ccccc2)[C@@H](C)O)C(=O)N[C@@H](C)C(=O)N[C@@H](CCCNC(=N)N)C(=O)N[C@@H](CCCCN)C(N)=O)C1=O (stereo partly specified) (H-FGGFTGARKC(X1)ARK-NH2) | 0.91 | 19.1 | 0.288
16 | H-FGGFTAARKSARK-NH2 | 0.04 | 79.4 | 21.9
17 | H-FGGFNGARKSARK-NH2 | – | 27.5 | 9.33
